A short description of assay [1]: inhibitors of TNFa-induced NFkB p65 translocation, primary screen, imaging, HUVEC, MLSMR starter and 10KST1 sets (AID 438;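 active = inhibition above 20% together with a positive visual image hit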;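 also: compound added about 3h40 before a 20 min TNFalpha stimulation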;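 as to inhibition: signal is the nuclear over cytoplasmic p65 intensity ratio per well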). The conditions noted are these: HUVEC TNFa-induced p65 nuclear translocation; cell count: measured here: nuclei count (cytotoxicity indicator), at 2.08 µM; inhibition: at 2 µM, stronger effect = higher value, 0% TNFa-plus-vehicle, 100% no-TNFa wells.
Assay [2] can be described thus: endothelial E-selectin expression blockers – imaging, HUVEC, immunofluorescence, MLSMR starter and 10KST1 sets, primary screen (AID 487;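 active = visually confirmed hit in the image check and inhibition above 20%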;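 as to inhibition: signal is fraction of cell area covered by stained E-selectin grains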;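 as to nuclei count: 100% = median nuclei count of all wells on the same plate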). The conditions noted are these: HUVEC TNFalpha-induced E-selectin immunofluorescence imaging, at 2 µM; inhibition: stronger effect = higher value; nuclei count: measured here: cell number, toxicity.
Assay [3] can be described thus: Primary imaging screen for DUSP6 inhibitors that restore phospho-Erk in transfected HeLa cells, chemical complementation (AID 609;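 active = compounds giving at least 50% inhibition in the cell-based MKP-3 phosphatase rescue imaging test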;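 as to inhibition: phospho-Erk level distribution per well compared with pooled transfected vehicle control wells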). The conditions noted are these: HeLa MKP-3 transfected, phospho-Erk imaging KS statistic, at 10 µM, cells stimulated with TPA for 15 min.
Assay [4] has as its target Dual specificity protein phosphatase 6 (Homo sapiens) (UniProt Q16828). The description is as above. The conditions noted are these: HeLa MKP-3 transfected, phospho-Erk imaging KS statistic; at 10 µM; stronger effect = higher value; cells stimulated with TPA for 15 min.
For assay [5], the target named is Voltage-gated potassium channel subunit beta-2 (Rattus norvegicus) (UniProt P62483). In words: inhibitors of rat Kvbeta2 reductase activity – biochemical, NADPH fluorescence, primary screen (AID 622;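 active = fluorescence slope higher than the sample average by over 3 SD, cut at about -0.22 in these data, passing the limit was not always enough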;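 also: slope of raw intensity against log time taken from 70 to 1610 s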). Conditions: recombinant KvBeta, 4-cyanobenzaldehyde reduction, at 10 µM, stronger effect = higher value.
For assay [6] the target is unchanged. In words: enhancers of rat Kvbeta2 NADPH turnover – biochemical, NADPH fluorescence, primary screen (AID 623).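 Also: fluorescence intensity change per second fitted from 20 to 320 s.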 Conditions: Recombinant KvBeta, NADPH fluorescence decrease slope, 10 min; at 10 µM; stronger effect = lower value.
Assay [7] deals with Muscarinic acetylcholine receptor M4 (Homo sapiens) (UniProt P08173). As to the kind of experiment: M4-linked GIRK flux change, two-sided – cell-based, HEK293 M4/GIRK, thallium flux, BTC-AM, M4 allosteric agonist project, primary screen (AID 625;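 active = fluorescence slope after compound addition differing from the mean of all tested samples at 99.7% confidence, mostly higher but some lower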;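 also: thallium influx through GIRK channels coupled to M4 in HEK293 cells with BTC-AM dye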). The conditions noted are these: at 10 µM, actives lie on both sides. Put shortly: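 Material – HEK293 cells with M4 receptor and GIRK channels · Buffer or medium – pH 7.3 thallium assay buffer · Doses – one dose, 10 µM final · Timing – cells overnight at 37 °C, BTC-AM loading 1 h, reads 2 min total · Measured by – kinetic fluorescence with BTC-AM dye · Controls – carbachol and DMSO controls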

Assay [8] in a line: inhibitors of larval lipid processing in zebrafish, primary screen, whole organism, PED6 fluorescence, gall bladder and intestine (AID 686;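 active = a full or partial loss of lipid-probe fluorescence in the fish gall bladder, intestine or both, judged by eye; inactive = no fluorescence loss, or compound toxic to the fish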;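 also: larvae 5 to 7 days old with five fish per well; signal comes from phospholipase A2 cleavage of quenched PED6 carried via bile; overnight exposure to compound and PED6 before scoring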). Conditions: Zebrafish larvae PED6 lipid processing, fluorescence scoring; screened at 20 µM (by protocol). The method in brief:
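system = live zebrafish larvae aged 5-7 days, whole organism | probe or stimulus = ingested quenched lipid PED6 at 100 nM | doses = 20 µM single dose | timing = overnight exposure | detection = fluorescence microscopy with visual scoring of gall bladder and intestine | read-out = visual per-well fluorescence inhibition score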

Assay [9] can be described thus: loss of swimming-algae plug formation – whole organism, Chlamydomonas reinhardtii, WT vs cilia-less mutant, absorbance, 96-well, primary screen (AID 463189;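 active = inhibition at or above 50% relative to wild type and mutant plate controls; inactive = inhibition below 50%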;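 also: 0% = wild type cc124 cells in DMSO and 100% = ciliumless bld1 mutant cells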). The conditions noted are these: Chlamydomonas reinhardtii gravitaxis, OD600 absorbance, 2 days; at 10 µM; stronger effect = higher value.
Setting [10] is: measured here: cell density z-score.
[11] abbreviates: measured here: nuclear c-Myc green intensity z-score.
Setting [12] is: measured here: nuclear pErk red intensity z-score, stronger effect = higher value.

The values below come from PubChem BioAssay.

Active and inactive are the calls of the source.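 The calls were made as follows, unless noted: active = NADPH fluorescence slope more negative than the mean of all samples by about 3 SD, 99.7% confidence; inactive = the rest.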

Chain of Muscarinic acetylcholine receptor M4 (Homo sapiens) (P08173 whole entry, looked up): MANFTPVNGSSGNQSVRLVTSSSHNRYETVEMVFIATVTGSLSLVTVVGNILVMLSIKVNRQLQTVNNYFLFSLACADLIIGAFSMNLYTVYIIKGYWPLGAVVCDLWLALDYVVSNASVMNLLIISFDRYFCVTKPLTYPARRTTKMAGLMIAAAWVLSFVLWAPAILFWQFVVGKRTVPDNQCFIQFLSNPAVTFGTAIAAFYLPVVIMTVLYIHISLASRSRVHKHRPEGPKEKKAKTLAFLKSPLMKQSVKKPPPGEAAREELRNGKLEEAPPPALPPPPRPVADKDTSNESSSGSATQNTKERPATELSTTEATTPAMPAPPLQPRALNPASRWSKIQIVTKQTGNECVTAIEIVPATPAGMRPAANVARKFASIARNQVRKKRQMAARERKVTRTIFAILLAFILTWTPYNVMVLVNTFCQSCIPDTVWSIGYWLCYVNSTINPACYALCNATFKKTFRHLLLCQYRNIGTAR
Chain of Dual specificity protein phosphatase 6 (Homo sapiens) (Q16828 whole entry, looked up): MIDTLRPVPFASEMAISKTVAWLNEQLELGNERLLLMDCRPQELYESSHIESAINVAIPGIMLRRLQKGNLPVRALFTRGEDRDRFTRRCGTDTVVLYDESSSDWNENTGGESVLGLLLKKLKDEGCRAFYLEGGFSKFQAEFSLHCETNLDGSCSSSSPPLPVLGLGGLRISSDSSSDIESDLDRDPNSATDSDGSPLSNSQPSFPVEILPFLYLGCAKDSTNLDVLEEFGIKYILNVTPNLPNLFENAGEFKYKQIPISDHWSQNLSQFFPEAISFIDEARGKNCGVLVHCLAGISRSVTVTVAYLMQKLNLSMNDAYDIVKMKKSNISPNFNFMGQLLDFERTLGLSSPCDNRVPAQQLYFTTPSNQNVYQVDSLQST
Chain of Voltage-gated potassium channel subunit beta-2 (Rattus norvegicus) (P62483 whole entry, looked up): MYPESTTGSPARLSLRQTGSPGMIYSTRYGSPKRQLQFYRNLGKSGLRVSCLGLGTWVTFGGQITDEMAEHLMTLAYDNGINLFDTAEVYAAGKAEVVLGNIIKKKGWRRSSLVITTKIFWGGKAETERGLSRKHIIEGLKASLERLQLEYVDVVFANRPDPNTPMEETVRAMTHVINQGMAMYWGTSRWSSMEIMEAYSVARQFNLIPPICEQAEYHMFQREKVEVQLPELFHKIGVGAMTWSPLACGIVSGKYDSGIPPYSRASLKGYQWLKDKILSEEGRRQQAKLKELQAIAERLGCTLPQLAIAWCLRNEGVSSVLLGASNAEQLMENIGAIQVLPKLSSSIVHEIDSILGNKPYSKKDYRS

As usually defined, the inhibition is the relative decrease from the control value, in per cent. As for `Cc1ccc(-n2ncc3c(N4CCC(C(N)=O)CC4)ncnc32)c(C)c1`, the cell count in [1] came out at 525. The inhibition is -15.6% (inactive) in assay [1], -31.1% (inactive) in [2], 7.42% (inactive) in assay [4] and 42.2% (inactive) in assay [9]. In assay [2], this molecule displayed a nuclei count of 113%. Besides, the z-score in assay [3] (setting [10]) is -0.735; in [3] (setting [11]), 0.453; in assay [3] (setting [12]), -0.332. Besides, the fluorescence slope in assay [5] was -0.391 (inactive); in [7], 0.0065 (inactive). In assay [6], the NADPH fluorescence slope was -3.9e-05 (inactive). Also, the call in assay [8] was inactive.
For the molecule `COc1cc(C)nc(Nc2nc(C)c(C(C)=O)s2)n1`, the cell count in assay [1] was 393. Further, the inhibition is 0% (inactive) in assay [1], -89% (inactive) in assay [2], 43.2% (inactive) in assay [4] and 46.4% (inactive) in [9]. Also, the nuclei count in [2] stood at 125%. For the same molecule, the z-score in [3] (setting [10]) was 1.97; in assay [3] (setting [11]), -1.71; in [3] (setting [12]), -0.786. The fluorescence slope in assay [5] was -0.456 (inactive); in [7], 0.00495 (inactive). Further, the NADPH fluorescence slope in [6] was -8.3e-05 (inactive). Besides, the molecule was called inactive in assay [8].
For `CN1CCN(Cc2c(O)c(Cl)cc3c(-c4ccccc4)cc(=O)oc23)CC1`, the cell count in [1] was 601. Further, the inhibition is -8.3% (inactive) in assay [1], -38.4% (inactive) in assay [2], 2.46% (inactive) in assay [4] and 10.5% (inactive) in assay [9]. In assay [2], this molecule had a nuclei count of 108%. Moreover, the z-score in assay [3] (setting [10]) was -0.109; in assay [3] (setting [11]), -0.251; in assay [3] (setting [12]), -0.155. Moreover, the figures for the fluorescence slope in assay [5] and in assay [7] were -0.232 (inactive) and 0.00592 (inactive), respectively. Besides, the NADPH fluorescence slope in assay [6] is -2.2e-05 (inactive). Moreover, the outcome in assay [8] was inactive.
With `CC(=O)Nc1ccc(OC(=O)CC2SC(=O)NC2=O)cc1` (stereo unspecified), the cell count in assay [1] came to 552. The inhibition is -6.8% (inactive) in assay [1], -32.3% (inactive) in assay [2], -2.91% (inactive) in [4] and -6.84% (inactive) in assay [9]. For the same molecule, the nuclei count in [2] turned out to be 97.7%. The z-score in assay [3] (setting [10]) was -1.89; in assay [3] (setting [11]), 0.746; in assay [3] (setting [12]), -1.34. Further, the fluorescence slope was -0.469 (inactive) in [5] and 0.00549 (inactive) in assay [7]. For the same molecule, in [6], the NADPH fluorescence slope was -3.2e-05 (inactive). The outcome in [8] was inactive.
With `Brc1ccc(-c2cnnc(N3CCCC3)n2)cc1`, the cell count in [1] was found to be 399. Besides, the inhibition in assay [1] is -2.1% (inactive); in assay [2], -57.7% (inactive); in [4], -0.608% (inactive); in assay [9], 42.9% (inactive). In assay [2], the nuclei count amounted to 130%. Moreover, the values for the z-score in assay [3] (setting [10]), in assay [3] (setting [11]) and in assay [3] (setting [12]) were -1.38, 0.891 and -0.195, respectively. For the same molecule, the fluorescence slope in [5] is -0.415 (inactive); in assay [7], 0.005 (inactive). The NADPH fluorescence slope in assay [6] was -1.2e-05 (inactive). Also, the molecule was called inactive in [8].
Turning to `COC(=O)c1cc(Br)c(=O)n(-c2cc(C)on2)c1`, the cell count in assay [1] worked out at 650. The inhibition was -3.9% (inactive) in [1], 23.3% (inactive) in assay [2], -2.91% (inactive) in [4] and 8.55% (inactive) in [9]. Also, the nuclei count in assay [2] turned out to be 115%. The z-score in assay [3] (setting [10]) is -0.164; in assay [3] (setting [11]) it was -1.68; in assay [3] (setting [12]), 0.836. Also, the fluorescence slope in [5] was -0.438 (inactive); in assay [7] it was 0.00456 (inactive). Besides, the NADPH fluorescence slope in assay [6] is -1.4e-05 (inactive). Further, in [8], the call was inactive.
As to `CCOC(=O)c1[nH]c2ccc(F)cc2c1NC(=O)CCN1CCSCC1`, the cell count in assay [1] came to 617. Also, the inhibition in assay [1] is -1.1% (inactive); in [2], -124% (inactive); in assay [4] it was 1.42% (inactive); in assay [9], -7.59% (inactive). Besides, the nuclei count in assay [2] came out at 130%. Moreover, the results for the z-score in assay [3] (setting [10]), in [3] (setting [11]) and in [3] (setting [12]) were -0.422, 0.0168 and 1.05, respectively. The fluorescence slope in assay [5] is -0.455 (inactive); in assay [7] it was 0.00431 (inactive). Also, the NADPH fluorescence slope in assay [6] was -0.000125 (inactive). Also, the outcome in assay [8] was inactive.
